Screening results: PubChem, Broad Institute
miR-122 sensor: miR-122 inhibition in Huh7 cells. Huh7 miR-122 Renilla luciferase sensor, 48 h; neutral wells = 0, positive control = 100. activation (reporter increase), % at 12.5 µM. 0.3% of 340,000 active. AID 602342;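 active = mean replicate activation score at least 90 and every replicate individually at or above 90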;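 note: higher luciferase means less miR-122 activity so hits act as miR-122 inhibitors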
CFTR F508del cor: correctors of CFTR F508del function in bronchial epithelial cells; activity (quench increase), % at 7.58 µM; AID 720511; 0.36% of 350,000 active; CFBE cells, YFP halide quenching; stimulated with forskolin plus potentiator P3; % fluorescence drop versus neutral controls;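 active = mean added fluorescence quench of at least 8% versus neutral control, with both replicates also reaching 8%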;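 note: cells transiently co-express mutant CFTR-F508del with the halide-sensitive YFP; corrector assay measuring rescue of mutant channel to the surface after 24 h compound exposure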
E-selectin induc: induces E-selectin expression in human endothelial cells. P16581. HUVEC E-selectin immunofluorescence imaging; normalized: neutral wells 0, TNF-alpha wells 100. activation, % at 7.58 µM. 0.37% of 260,000 active;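 active = mean E-selectin-positive cell signal at least 10% of the positive control, reached in at least 60% of replicates, without over 20% cell loss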
Target sequence (P16581 whole entry, looked up): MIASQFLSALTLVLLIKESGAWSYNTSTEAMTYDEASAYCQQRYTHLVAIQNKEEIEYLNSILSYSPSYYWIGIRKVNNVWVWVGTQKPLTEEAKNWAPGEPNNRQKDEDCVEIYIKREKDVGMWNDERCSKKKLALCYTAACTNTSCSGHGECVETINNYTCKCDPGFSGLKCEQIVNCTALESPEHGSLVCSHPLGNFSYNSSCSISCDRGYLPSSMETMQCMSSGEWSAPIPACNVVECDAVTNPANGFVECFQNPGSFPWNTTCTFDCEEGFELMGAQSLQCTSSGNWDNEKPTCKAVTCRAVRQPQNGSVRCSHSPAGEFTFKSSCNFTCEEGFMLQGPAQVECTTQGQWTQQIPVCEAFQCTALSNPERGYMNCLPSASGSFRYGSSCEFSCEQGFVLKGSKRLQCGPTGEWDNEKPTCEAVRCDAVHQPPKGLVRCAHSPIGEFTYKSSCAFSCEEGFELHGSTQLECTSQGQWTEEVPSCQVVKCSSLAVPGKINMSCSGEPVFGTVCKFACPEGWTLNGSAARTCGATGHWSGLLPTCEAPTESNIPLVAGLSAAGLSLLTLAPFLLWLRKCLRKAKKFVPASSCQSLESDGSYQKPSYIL
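Test system – human umbilical vein endothelial cells (HUVEC), E-selectin induction · Input – 3,000 HUVEC seeded per well · Buffer or medium – EGM-2, gelatin · Compound dosing – single-point compound dose · Detection – immunofluorescence imaging · Measure – percent E-selectin-positive cells · Controls – TNF-alpha high, DMSO low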
ERAP1 HTS inh: inhibitors of human ERAP1 aminopeptidase | inhibition, % at 10.7 µM | 0.15% of 340,000 active | Q9NZ08 | recombinant ERAP1, Leu-AMC fluorescence, 60 min;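 active = mean replicate inhibition of at least 30%, or all replicates individually reaching that 30% level; inactive = mean below 30% and not every replicate reaching it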;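 note: 0% = neutral control wells and 100% = L-leucinethiol positive control wells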
DENV2 CPE rescue: DENV2-induced cell death inhibition; DENV2-infected cells, cytopathic effect rescue, plate reader; CPE inhibition, % at 9.99 µM; 1.7% of 350,000 active; AID 651640; in the data active = CPE inhibition above about 20%, passing the limit was not always enough; tested in BHK-21 cells;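 note: 0% = median of neutral control wells and 100% = median of positive control wells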
INS-1E GSIS act: GLuc luminescence reporter in INS-1E cells, primary screen for activators of glucose-dependent secretion of insulin. INS-1E GLuc reporter insulin secretion, 2-3 h. activation, % at 16.6 µM. 0.61% of 370,000 active;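 active = lowest replicate activation of at least 40%, so every replicate reaches that level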;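 note: 0% = median of neutral control wells and 100% = median of IBMX positive control wells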
Starred values were filed as active, the others as inactive; . = no result shown; ! = repeats disagree; [ ] = another dose, or the depositor's remark. Hits are enriched below; roughly 2.6% of the tested compounds scored in any of these assays.

SMILES	miR-122 sensor	CFTR F508del cor	E-selectin induc	ERAP1 HTS inh	DENV2 CPE rescue	INS-1E GSIS act
C[C@H](CO)N1C[C@H](C)[C@H](CN(C)S(=O)(=O)c2cccs2)OCCCC[C@H](C)Oc2ccc(NS(=O)(=O)c3ccc(F)cc3)cc2C1=O	-2[16.7 µM]	-4	.	-4	31*	-48
C[C@@H]1CCCCO[C@H](CN(C)S(=O)(=O)c2cccs2)[C@H](C)CN([C@@H](C)CO)C(=O)c2cc(NS(=O)(=O)c3ccc(Cl)cc3)ccc2O1	-1[16.7 µM]	-1	.	-3	31*	-22
Cc1noc(C)c1S(=O)(=O)N(C)C[C@H]1Oc2ccc(NC(=O)CCC(F)(F)F)cc2CC(=O)N([C@H](C)CO)C[C@@H]1C	4[16.7 µM]	0	0	-1	-8	-3
O=C(Nc1ccccc1F)N1CCCCN2[C@@H](CO)[C@H](c3ccc(-c4cccnc4)cc3)[C@@H]2C1	9[16.7 µM]	0	0	0	-8	-2
CC(C)NC(=O)N(C)C[C@H]1Oc2ccc(NC(=O)CCC(F)(F)F)cc2CC(=O)N([C@H](C)CO)C[C@H]1C	5[16.7 µM]	-2	20	0	-5	12
CC1(C)OC(=O)C2=C(C[C@@H](C3CCCCC3)O[C@H]2c2ccc(F)cc2)O1	2	-5	0	-4	55*	-12
COc1cccc(-c2ccc(C3[C@H]4CNC[C@@H]3N4S(=O)(=O)c3cn(C)cn3)cc2)c1 (stereo partly specified)	.	1	0	3	-5	5
COc1ccc2c3c(n(C)c2c1)[C@@H](CO)N(C)CC31CCN(CC2CC2)CC1	.	-3	0	.	48*	6
CN1CCN(CCCNC(=O)c2ccc(/C=C3\Sc4ccccc4N(Cc4ccccc4F)C3=O)cc2)CC1	.	-2	0	.	-7	120*
COc1cccc(-c2ncc3ccccc3c2COC(=O)c2ccc(F)cc2)c1	-6	2	0	2	102*	-7
COCCCn1c(C(=O)N2CCOCC2)cc2c(=O)n3ccccc3nc21	-1	-2	0	54*	8	6
C[C@H]1CN([C@@H](C)CO)C(=O)c2ccccc2-c2ccccc2CO[C@H]1CN(C)Cc1ccc(C(F)(F)F)cc1	.	-5	-1	7	50*	-27
O=C(CCN1CCCCC1)NCC[C@H]1CC[C@@H](NS(=O)(=O)c2cccc(Cl)c2)[C@H](CO)O1	.	0	0	-1	5	2
C[C@@H]1CN([C@H](C)CO)C(=O)c2cc(C3=CCCCC3)cnc2O[C@@H]1CN(C)C(=O)CN1CCOCC1	.	1	0	0	-5	26
O=C(NC1Cc2ccccc2C1)[C@@H]1N[C@@H]2c3ccc(C4=CCCCC4)c(=O)n3C[C@@H]2[C@H]1CO	-1[16.7 µM]	0	0	2	-6	6
C[C@H](CO)N1C[C@H](C)[C@H](CN(C)S(=O)(=O)c2ccc(C#N)cc2)Oc2ncc(C#Cc3ccc(C(F)(F)F)cc3)cc2C1=O	.	5	0	-1	-2	-23
C[C@@H]1CN([C@H](C)CO)C(=O)Cc2cc(NC(=O)Cn3cnnn3)ccc2O[C@@H]1CN(C)Cc1ccc(C(=O)Nc2ccccc2N)cc1	.	0	-1	1	112*	6
CC1CCN(C(=O)CSc2nc(=O)n3cc(Cl)ccc3n2)CC1	.	3	1	3	0	78*
CC(C)NC(=O)N(C)C[C@H]1Oc2ccc(NS(C)(=O)=O)cc2C(=O)N([C@@H](C)CO)C[C@H]1C	-5[16.7 µM]	-3	0	-4	12	3
O=C(C[C@@H]1CC[C@@H](NC(=O)c2cccnc2)[C@H](CO)O1)NCc1ccncn1	.	2	-1	.	.	4
N/C(=N/O)c1nc(N2CCCC2)nc(N2CCCC2)n1	.	-1	.	-4	9	76*
Cc1c(OCC(=O)NCc2ccccn2)ccc2c3c(c(=O)oc12)CCCC3	1	0	.	2	4	41*
COc1ccc(CC(=O)O/N=C(\N)c2ccccc2)cc1OC	-3	2	0	0	5	51*
C[C@H](CO)N1C[C@H](C)[C@H](CN(C)C(=O)Nc2ccc3c(c2)OCO3)Oc2ccc(NC(=O)CCCCCC(=O)Nc3ccccc3N)cc2CC1=O	-7[16.7 µM]	-1	392*	1	3	6
